Test results from ChEMBL document CHEMBL1177871, “Synthesis and antitumor activity of novel 2',3'-diethanethio-2',3',5'-trideoxy-5'-triazolonucleoside analogues” (Eur J Med Chem, 2010).

Key:
Assay type in all cases: functional, cell-based
[1] = system: HepG2; assay: Cytotoxicity against human HepG2 cells after 72 hrs by MTT assay; settings: HepG2, 72 h
Procedure, shortened: (§1)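 Incubation was 72 h at 37 °C in 95% air/5% CO₂. MTT was then added for 4 h and absorbance read at 490 nm. EC₅₀ is the concentration giving 50% growth inhibition versus untreated control; 5-fluorouridine served as reference.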

[2] = system: A549; assay: Cytotoxicity against human A549 cells after 72 hrs by MTT assay; settings: A549, 72 h; procedure, shortened: as §1
[3] = Cytotoxicity against human LAC cells after 72 hrs by MTT assay; procedure, shortened: as §1
[4] = system: HeLa; assay: Cytotoxicity against human HeLa cells after 72 hrs by MTT assay; procedure, shortened: as §1

| Structure (SMILES) | EC50 [1] | EC50 [2] | EC50 [3] | EC50 [4] |
| --- | --- | --- | --- | --- |
| CCS[C@@H]1[C@H](SCC)[C@@H](Cn2cc(-c3ccccc3C(F)(F)F)nn2)O[C@H]1n1cc(C)c(=O)[nH]c1=O | 22.1 µM | 7.23 µM | 50.6 µM | 54.3 µM |
| CCOC(=O)c1cn(C[C@H]2O[C@@H](n3cc(C)c(=O)[nH]c3=O)[C@H](SCC)[C@@H]2SCC)nn1 | ≥ 100 µM | ≥ 100 µM | ≥ 100 µM | ≥ 100 µM |
| CCS[C@@H]1[C@H](SCC)[C@@H](Cn2cc(-c3ccc(C)cc3)nn2)O[C@H]1n1cc(C)c(=O)[nH]c1=O | 21.6 µM | 12.3 µM | ≥ 100 µM | 77.5 µM |
| CCS[C@@H]1[C@H](SCC)[C@@H](Cn2cc(-c3cccc(C)c3)nn2)O[C@H]1n1ccc(=O)[nH]c1=O | 18.3 µM | 12.2 µM | 99 µM | 18.8 µM |
| CCS[C@@H]1[C@H](SCC)[C@@H](Cn2cc(-c3ccc(OC)cc3)nn2)O[C@H]1n1ccc(=O)[nH]c1=O | 16.2 µM | 16.8 µM | 24.3 µM | 27.7 µM |
| CCS[C@@H]1[C@H](SCC)[C@@H](Cn2cc(-c3ccc(OC)cc3)nn2)O[C@H]1n1cc(C)c(=O)[nH]c1=O | 22.8 µM | 38.8 µM | 25.9 µM | 66 µM |
| CCS[C@@H]1[C@H](SCC)[C@@H](Cn2cc(-c3ccc(F)cc3)nn2)O[C@H]1n1cc(C)c(=O)[nH]c1=O | 22.7 µM | ≥ 100 µM | ≥ 100 µM | 39.5 µM |
| CCS[C@@H]1[C@H](SCC)[C@@H](Cn2cc(-c3ccccc3)nn2)O[C@H]1n1cc(C)c(=O)[nH]c1=O | 65 µM | 31.7 µM |  | 1.89 µM |
| CCS[C@@H]1[C@H](SCC)[C@@H](Cn2cc(-c3ccccc3)nn2)O[C@H]1n1ccc(N)nc1=O | 57.1 µM | 64 µM |  | 33.5 µM |
| CCS[C@@H]1[C@H](SCC)[C@@H](Cn2cc(-c3cccs3)nn2)O[C@H]1n1cc(C)c(=O)[nH]c1=O | ≥ 100 µM | 37.3 µM | ≥ 100 µM | 54.9 µM |
| CCS[C@@H]1[C@H](SCC)[C@@H](Cn2cc(-c3ccccc3C(F)(F)F)nn2)O[C@H]1n1ccc(=O)[nH]c1=O | 30.3 µM | 19.4 µM | 81.1 µM | 32.8 µM |
| CCS[C@@H]1[C@H](SCC)[C@@H](Cn2cc(-c3ccccc3)nn2)O[C@H]1n1ccc(=O)[nH]c1=O | 8.38 µM | 3.04 µM |  | 6.59 µM |
| CCS[C@@H]1[C@H](SCC)[C@@H](Cn2cc(-c3ccc(F)cc3)nn2)O[C@H]1n1ccc(=O)[nH]c1=O | 22.6 µM | 22.9 µM | 72.4 µM | 37.4 µM |
| CCS[C@@H]1[C@H](SCC)[C@@H](Cn2cc(-c3cccs3)nn2)O[C@H]1n1ccc(=O)[nH]c1=O | 91.8 µM | ≥ 100 µM | 86.5 µM | ≥ 100 µM |
| CCS[C@@H]1[C@H](SCC)[C@@H](Cn2cc(COC(C)=O)nn2)O[C@H]1n1ccc(=O)[nH]c1=O | ≥ 100 µM | ≥ 100 µM | ≥ 100 µM | ≥ 100 µM |
| CCOC(=O)c1cn(C[C@H]2O[C@@H](n3ccc(=O)[nH]c3=O)[C@H](SCC)[C@@H]2SCC)nn1 | ≥ 100 µM | ≥ 100 µM | ≥ 100 µM | ≥ 100 µM |
| CCS[C@@H]1[C@H](SCC)[C@@H](Cn2cc(-c3ccc(C)cc3)nn2)O[C@H]1n1ccc(=O)[nH]c1=O | 19.9 µM | 6.78 µM | ≥ 100 µM | 46.7 µM |
| O=c1[nH]cc(F)c(=O)[nH]1 [FLUOROURACIL] | 52.4 µM | 100 µM | 43.7 µM | 79.8 µM |
